Columns and labels:
Type in all cases: functional, Homo sapiens
[1] = system: HMEC; experiment: Cytotoxic effect of LDL oxidized by HMEC1 cells at 10 uM by MTT assay expressed as percentage of viability in unstimulated control
In short: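 LDL (100 µg apoB/mL) was first oxidized by HMEC-1 for 6 h in RPMI with 1 µM Cu2+ and compound at 10 µM. This LDL then stayed on serum-starved HMEC-1 for a 24 h pulse. Viability was read by MTT as % of control cells in fresh RPMI without LDL or antioxidant. Mean of four determinations.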

[2] = system: HMEC; experiment: Ability to inhibit HMEC1-mediated LDL oxidation at 10 uM evaluated by TBARS formation in the presence of copper; set-up: scale not given: the % may be the effect or the level left
In short: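 Human plasma LDL (100 µg apoB/mL) was incubated with subconfluent HMEC-1 in serum-free RPMI-1640 with 1 µM Cu2+ for 6 h at 37 °C. Cells had been serum-starved for 24 h. Compound was added in DMSO just before oxidation, in duplicate. TBARS in the medium were measured fluorimetrically (Yagi), as % of cell-oxidized LDL without antioxidant. Mean of four determinations.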

[3] = system: HMEC; experiment: Ability to inhibit HMEC1-mediated LDL oxidation at 100 uM evaluated by TBARS formation in the absence of copper; set-up: scale not given: the % may be the effect or the level left
[4] = system: HMEC; experiment: Ability to inhibit HMEC1-mediated LDL oxidation at 10 uM evaluated by TBARS formation in the absence of copper; set-up: scale not given: the % may be the effect or the level left

SMILES	Activity [1] [%]	Activity [2] [%]	Activity [3] [%]	Activity [4] [%]
CCOP(=O)(O)/C=C/c1ccc(O)c(OC)c1	21.7	52.7	–	–
CCOP(=O)(O)/C=C/c1cc(OC)c(O)c(OC)c1	45	16	–	–
CCOP(=O)(O)/C=C/c1ccc(O)cc1	13.3	101	–	–
COc1ccc(/C=C/C(=O)Nc2ccccn2)cc1OC	20.7	100	–	–
COc1cc(/C=C/C(=O)SCCNC(C)=O)cc(OC)c1O	88.7	12.7	8	18
CCOP(=O)(/C=C/c1cc(OC)c(O)c(OC)c1)OCC	81	13	–	–
COc1cc(/C=C/C(=O)SCCNC(C)=O)ccc1O	69.3	40.3	–	–
CCOP(=O)(/C=C/c1ccc(O)c(OC)c1)OCC	75.7	32.3	–	–
CCOP(=O)(/C=C/c1ccc(O)cc1)OCC	65.3	77.6	–	–
COc1ccc(/C=C/C(=O)SCCNC(C)=O)cc1	21.7	109	–	–
COc1cc(/C=C/C(=O)NCCc2c[nH]c3ccccc23)ccc1O	93.6	9.6	–	–
COc1cccc(/C=C/C(=O)Nc2ccccn2)c1	48.7	61.3	–	–
CC(=O)NCCSC(=O)/C=C/c1ccc(O)cc1	22.6	95.6	–	–
Cc1c(C)c2c(c(C)c1O)CC[C@@](C)(CCC[C@H](C)CCC[C@H](C)CCCC(C)C)O2 [ALPHA-TOCOPHEROL]	29	55	–	–
CC(C)(Sc1cc(C(C)(C)C)c(O)c(C(C)(C)C)c1)Sc1cc(C(C)(C)C)c(O)c(C(C)(C)C)c1 [PROBUCOL]	92	10	–	–
